This is a sample that favours compounds with a hit; in the whole collection about 3.1% have one here.
UHRF1 binding: UHRF1 methyl-DNA binding inhibition | Q96T88 | 370,000 compounds, 0.75% hits | inhibition, % at 4.4 µM | UHRF1 binding to methylated oligo, TR-FRET; in the data active = inhibition above about 21%;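 also: UHRF1 SRA domain binding a hemimethylated CpG hairpin DNA probe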
RBBP9 inh: inhibitors of human serine hydrolase RBBP9 | O75884 | recombinant RBBP9, FP-Rh probe fluorescence polarization | inhibition, % at 7.94 µM | 220,000 compounds, 0.2% hits;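 active = inhibition above the campaign mean of all tested compounds plus 3 SD, cut at about 14% in these data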
Target sequence (O75884 whole entry, looked up): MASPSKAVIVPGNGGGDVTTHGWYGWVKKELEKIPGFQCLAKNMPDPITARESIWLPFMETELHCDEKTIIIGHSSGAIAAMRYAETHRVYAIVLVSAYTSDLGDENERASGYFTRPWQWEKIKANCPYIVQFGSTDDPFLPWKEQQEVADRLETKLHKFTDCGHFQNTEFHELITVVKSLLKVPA
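system = RBBP9 protein | input = RBBP9 at 2.5 µM in dispensed solution, before mixing | measured by = fluorescence polarization (mP), excitation 525 nm, emission 598 nm | incubation = enzyme-compound preincubation 30 min, then probe labeling 45 min, 25 °C | buffer or medium = Tris-NaCl-Pluronic buffer, pH 8.0 | compound = single dose 7.94 µM | also added = FP-Rh probe, 375 nM dispensing solution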
PRMT1 inh: inhibitors of human PRMT1. Q99873. recombinant PRMT1, activity-based probe fluorescence polarization. inhibition, % at 2.79 µM. 370,000 compounds, 1.3% hits. AID 652257;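 active = inhibition above about 21% made by adding two undisclosed values, limit read from the data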
Target sequence (Q99873 whole entry, looked up): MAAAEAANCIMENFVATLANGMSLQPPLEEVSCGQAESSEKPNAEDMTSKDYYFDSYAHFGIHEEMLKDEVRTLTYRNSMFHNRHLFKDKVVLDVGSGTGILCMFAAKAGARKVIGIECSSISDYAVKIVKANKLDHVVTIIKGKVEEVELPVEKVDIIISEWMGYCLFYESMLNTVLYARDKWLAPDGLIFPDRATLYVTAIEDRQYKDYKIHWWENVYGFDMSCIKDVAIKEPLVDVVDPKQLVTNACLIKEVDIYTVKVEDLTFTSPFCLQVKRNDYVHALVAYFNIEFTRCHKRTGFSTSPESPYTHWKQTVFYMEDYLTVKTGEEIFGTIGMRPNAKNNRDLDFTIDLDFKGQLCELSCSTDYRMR
LEDGF integ inh: blocks HIV-1 LEDGF/p75-dependent DNA integration; TR-FRET IN-LEDGF/p75 DNA integration, Eu/Cy5; 370,000 compounds, 0.64% hits; inhibition, % at 3.7 µM; AID 743269;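 active = inhibition above the screen-wide mean plus 3 SD, cut at about 13% in these data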;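 also: signal is the Cy5 over europium emission ratio at 671 and 618 nm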
MBD2 inh: inhibitors of human MBD2 binding to methylated oligonucleotide; Q9UBB5; 370,000 compounds, 0.31% hits; inhibition, % at 4.4 µM; TR-FRET; in the data active = inhibition above about 13%
ABHD5 PLIN5 PPI: inhibitors of human ABHD5-perilipin-5 interaction | Q00G26+Q8WTS1 | Split G. princeps luciferase complementation, luminescence, 4 h | inhibition, % at 4 µM | 360,000 compounds, 0.78% hits | AID 602281;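 active = inhibition above the mean inhibition across every tested compound plus 3 SD, cut at about 22% in these data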
PRMT1 inh conf: PRMT1 (human) inhibition, FP confirmation | shares compounds with PRMT1 inh | recombinant His-PRMT1, activity-based probe fluorescence polarization | inhibition, % at 2.79 µM | 3,300 compounds, 42% hits;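 active = mean inhibition across replicates above the hit cutoff derived for the earlier primary screen, cut at about 22% in these data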
UHRF1 ctr MBD2: UHRF1 methyl-oligo binding inhibition as MBD2 counter-screen | shares compounds with MBD2 inh | UHRF1 binding to methylated oligonucleotide, TR-FRET | inhibition, % at 4.4 µM | 1,000 compounds, 25% hits; in the data active = inhibition above about 21%;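 also: UHRF1 SRA domain binding a labeled hemimethylated CpG hairpin DNA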
MBD2 confirm: MBD2-DBD methyl-DNA binding inhibition, TR-FRET confirmation; shares compounds with MBD2 inh; TR-FRET MBD2-DBD binding to methylated oligonucleotide; inhibition, % at 4.4 µM; 1,000 compounds, 26% hits; AID 720531
IN multimer act: activates HIV-1 integrase multimerization in LEDGF counter-screen | TR-FRET HIV-1 integrase multimerization, biochemical | activation, % at 7.7 µM | 2,000 compounds, 17% hits | shares compounds with LEDGF integ inh; in the data active = activation above about 8.9%
TR-FRET interf: TR-FRET optical interference, LEDGF/p75 integration counter-screen; AID 1053135; inhibition, % at 7.7 µM; TR-FRET optical interference counterscreen, HIV-1 IN multimerization; shares compounds with LEDGF integ inh; 2,000 tested, under 10 active;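 active = inhibition above the mean over all tested compounds plus 3 SD, which no compound reached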
IN-LEDGF confirm: confirmation of HIV-1 LEDGF/p75-dependent integration inhibitors | shares compounds with LEDGF integ inh | TR-FRET LEDGF/p75-dependent HIV-1 integration, biochemical | inhibition, % at 3.7 µM | 2,000 compounds, 36% hits
Large screens that a line does not name were inactive (follow-up assays come after a bar, where shown). Rule as the data show it, unless noted: active = inhibition above about 14%; inactive = the rest.

CCN(C(=O)c1ccco1)c1nc(CC(=O)Nc2ccc(Cl)cc2)cs1	none
Brc1ccc(-c2nn3c(-c4ccco4)nnc3s2)o1	UHRF1 binding 22, PRMT1 inh 53, LEDGF integ inh 15 | PRMT1 inh conf inactive | IN multimer act 9.3 | TR-FRET interf inactive | IN-LEDGF confirm 30
CC1(c2nnnn2-c2ccc3c(c2)OCCO3)CCC(=O)N1CCCN1CCOCC1 (stereo not drawn)	none (no result: RBBP9 inh)
COCCN=c1scc(-c2ccccc2)n1/N=C/c1c[nH]c2ccccc12	none
COc1cc(Cn2cc([C@]34C[C@H]5C(=O)N(C)CC(=O)N5[C@H]3N(S(=O)(=O)c3ccccc3)c3ccccc34)c3ccccc32)cc(OC)c1	none (no result: RBBP9 inh, ABHD5 PLIN5 PPI)
CCSc1nc(-c2ccco2)ccc1C#N	PRMT1 inh 31, LEDGF integ inh 16 | PRMT1 inh conf inactive | IN multimer act inactive | TR-FRET interf inactive | IN-LEDGF confirm inactive
CN(CCCNC(=O)CCCOc1cc(=O)n(C)c2ccccc12)Cc1ccccc1	none
CN(C)/N=C/C=C1\CC/C(=C\c2ccc(Br)cc2)C1=O	none
COC(=O)[C@]12C[C@H](CC(=O)NCc3ccc(C)o3)C(=O)N(Cc3ccc4c(c3)OCO4)C1=C[C@H](COCc1ccccc1)O[C@@H]2C	none (no result: RBBP9 inh, ABHD5 PLIN5 PPI)
CCOC(=O)c1oc2c(C)c(O)ccc2c(=O)c1-c1nncn1-c1ccccc1	none
CCS(=O)(=O)C1=NN2C(=N)/C(=C\c3ccc(SCc4ccco4)o3)C(=O)N=C2S1	UHRF1 binding 38, PRMT1 inh 30, LEDGF integ inh 43 | PRMT1 inh conf inactive | IN multimer act 15 | TR-FRET interf inactive | IN-LEDGF confirm 53
COc1ccc(OC)c(C(C[N+](=O)[O-])c2c(C)cc3ccccn23)c1 (stereo not drawn)	none (no result: RBBP9 inh)
Cc1csc(NC(=O)CSc2sc3c(O)cc(=O)[nH]c3c2C#N)n1	UHRF1 binding 79, PRMT1 inh 81, LEDGF integ inh 38, MBD2 inh 52 (no result: RBBP9 inh) | PRMT1 inh conf inactive | UHRF1 ctr MBD2 inactive | MBD2 confirm inactive | IN multimer act 41 | TR-FRET interf inactive | IN-LEDGF confirm 20
CCOc1ccc(Br)cc1/C(C)=N\NC1=NCCN1	none
Cc1ccc2c(c1)-c1c(cnn1CC(=O)NCCc1ccccc1F)CO2	none (no result: RBBP9 inh, ABHD5 PLIN5 PPI)
COC(=O)c1ccc(C)c(NC(=O)CSc2sc3c(O)cc(=O)[nH]c3c2C#N)c1	UHRF1 binding 51, PRMT1 inh 49, LEDGF integ inh 14, MBD2 inh 14 (no result: RBBP9 inh) | PRMT1 inh conf inactive | UHRF1 ctr MBD2 22 | MBD2 confirm inactive | IN multimer act 20 | TR-FRET interf inactive | IN-LEDGF confirm 36
Cc1cc(C(=O)Nc2ccc(C(=O)O)cc2)c(C)o1	none (no result: RBBP9 inh)
COCC(=O)N1CCC(Oc2ccc(C(=O)N3CCCCCCC3)cc2)CC1	none (no result: RBBP9 inh)
NS(=O)(=O)c1ccc(NC(=S)NC(=O)/C=C/c2ccco2)cc1	PRMT1 inh 56, LEDGF integ inh 33 | PRMT1 inh conf inactive | IN multimer act 13 | TR-FRET interf inactive | IN-LEDGF confirm 38
Cc1cccc(N=C2NC(=O)/C(=C/C=C/c3ccco3)S2)c1C	UHRF1 binding 48, PRMT1 inh 29, LEDGF integ inh 49, MBD2 inh 17 | PRMT1 inh conf 31 | UHRF1 ctr MBD2 21 | MBD2 confirm inactive | IN multimer act 9.7 | TR-FRET interf inactive | IN-LEDGF confirm 63
O=C(CCCSc1ccccc1)Nc1nc(-c2ccco2)c(-c2ccco2)s1	PRMT1 inh 44, LEDGF integ inh 20 | PRMT1 inh conf inactive | IN multimer act inactive | TR-FRET interf inactive | IN-LEDGF confirm inactive
COc1ccc(S(=O)(=O)/N=C2/NC(=O)/C(=C/c3ccco3)S2)cc1	UHRF1 binding 76, PRMT1 inh 47, LEDGF integ inh 39, MBD2 inh 22 | PRMT1 inh conf inactive | UHRF1 ctr MBD2 inactive | MBD2 confirm inactive | IN multimer act inactive | TR-FRET interf inactive | IN-LEDGF confirm inactive
O=C(O)CCC(=O)Nc1ccc(N2CCCCCC2)cc1	PRMT1 inh 31, LEDGF integ inh 14 | PRMT1 inh conf inactive | IN multimer act inactive | TR-FRET interf inactive | IN-LEDGF confirm inactive
Cc1ccc(C)n1-c1sc2c(c1C(=O)O)CCCC2	UHRF1 binding 46, PRMT1 inh 27, LEDGF integ inh 25 | PRMT1 inh conf inactive | IN multimer act inactive | TR-FRET interf inactive | IN-LEDGF confirm 25
C[C@H](CO)N1C[C@H](C)[C@@H](CN(C)C(=O)Nc2ccccc2)Oc2cc(Br)ccc2S1(=O)=O	none (no result: RBBP9 inh)
COCc1[nH]nc2c1C(c1cccc(C(F)(F)F)c1)N(c1ccc(OC)cc1)C2=O (stereo not drawn)	none (no result: RBBP9 inh, ABHD5 PLIN5 PPI)
CCOC(=O)C1=C(O)/C(=C/c2ccc(CNC(=O)C(=O)Nc3ccc(C)cc3)o2)N=C1C	PRMT1 inh 48, LEDGF integ inh 35 | PRMT1 inh conf inactive | IN multimer act inactive | TR-FRET interf inactive | IN-LEDGF confirm inactive
COc1ccc(NC(=O)CSc2sc3c(O)cc(=O)[nH]c3c2C#N)c(OC)c1	UHRF1 binding 56, PRMT1 inh 66, LEDGF integ inh 16, MBD2 inh 30 (no result: RBBP9 inh) | PRMT1 inh conf inactive | UHRF1 ctr MBD2 22 | MBD2 confirm inactive | IN multimer act 21 | TR-FRET interf inactive | IN-LEDGF confirm 34
COc1ccc(CN2CN3CCc4ccccc4C3CS2(=O)=O)cc1 (stereo not drawn)	none (no result: RBBP9 inh, ABHD5 PLIN5 PPI)
COC(=O)[C@]12C[C@H](CC(=O)N3CCC(c4ccccc4)CC3)C(=O)N(CCc3ccc(OC)c(OC)c3)C1=C[C@H](C(C)C)O[C@@H]2C1CC1	none (no result: RBBP9 inh, ABHD5 PLIN5 PPI)
Nc1[nH]c(C(=O)c2ccccc2)c(-c2ccc3ccccc3c2)c1C(=O)NCc1ccc(F)cc1	none (no result: RBBP9 inh, ABHD5 PLIN5 PPI)
COC(=O)C1=C(O)/C(=C\c2ccc(CNC(=O)C(=O)Nc3ccc(C)c(C)c3)o2)N=C1C	PRMT1 inh 45, LEDGF integ inh 41 | PRMT1 inh conf inactive | IN multimer act inactive | TR-FRET interf inactive | IN-LEDGF confirm inactive

Screens deposited in PubChem BioAssay by The Scripps Research Institute Molecular Screening Center.
